The values below come from ChEMBL document CHEMBL4138228, “Substituted carbamothioic amine-1-carbothioic thioanhydrides as novel trichomonicidal fungicides: Design, synthesis, and biology” (Eur J Med Chem, 2018).

Values after ≈ are worked out from the molar mass of the structure shown.

Data set [1] deals with Candida albicans. The data set can be described thus: Antifungal activity against Candida albicans ATCC 66027 after 48 hrs by broth microdilution method. It is filed as functional. Conditions: ATCC 66027, 48 h. An outline of the steps:
(§1)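 Broth microdilution per NCCLS guidelines in MOPS-buffered RPMI 1640; starting inoculum 1-5 x 10^3 CFU/mL; plates incubated at 35 °C; MIC recorded after 48 h; fluconazole as reference; experiments repeated three times.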

A short description of data set [2]: Selectivity index, ratio of IC50 for human HeLa cells to MIC for metronidazole-resistant Trichomonas vaginalis CDC085 ATCC 50143. The conditions noted are these: read-out: Selectivity Index. It is filed as toxicity.
The subject of a further data set is Cryptococcus neoformans. The data set can be described thus: Antifungal activity against Cryptococcus neoformans after 48 hrs by broth microdilution method. Format: functional. An outline of the steps:
as §1

Another data set has as its system HeLa. The data set can be described thus: Cytotoxicity against human HeLa cells after 24 hrs by MTT assay. Format: cell-based.
The subject of data set [3] is Trichomonas vaginalis. The data set can be described thus: Antitrichomonas activity against metronidazole-susceptible Trichomonas vaginalis assessed as decrease in cell viability after 48 hrs by trypan blue exclusion method. It is filed as functional.
Data set [4] has as its system Trichomonas vaginalis. The data set can be described thus: Antitrichomonas activity against metronidazole-resistant Trichomonas vaginalis CDC085 ATCC 50143 assessed as decrease in cell viability after 48 hrs by trypan blue exclusion method. It is filed as functional. Conditions: CDC085 ATCC 50143, 48 h.
For the next data set, the system named is Nakaseomyces glabratus. The data set can be described thus: Antifungal activity against Candida glabrata ATCC 2001 after 48 hrs by broth microdilution method. Format: functional. The conditions noted are these: ATCC 2001, 48 h. An outline of the steps:
as §1

For another data set, the system named is Sporothrix schenckii. The data set can be described thus: Antifungal activity against Sporothrix schenckii after 48 hrs by broth microdilution method. Format: functional. In a few lines:
as §1

Data set [5] concerns Candida albicans. The data set can be described thus: Antifungal activity against Candida albicans ATCC 14053 after 48 hrs by broth microdilution method. Conditions: ATCC 14053, 48 h. Format: functional. An outline of the steps: as §1
Data set [6] deals with Trichophyton mentagrophytes. The data set can be described thus: Antifungal activity against Trichophyton mentagrophytes after 48 hrs by broth microdilution method. Format: functional. In a few lines:
as §1

Data set [7] deals with Trichomonas vaginalis. The data set can be described thus: Potency index, ratio of metronidazole MIC to test compound MIC for metronidazole-resistant Trichomonas vaginalis CDC085 ATCC 50143. Format: functional.
The test system of another data set is Candida parapsilosis. The data set can be described thus: Antifungal activity against Candida parapsilosis ATCC 22019 after 48 hrs by broth microdilution method. It is filed as functional. The conditions noted are these: Lodderomyces parapsilosis, ATCC 22019, 48 h. In a few lines:
as §1

Data set [8] can be described thus: Selectivity index, ratio of IC50 for human HeLa cells to MIC for metronidazole-susceptible Trichomonas vaginalis. Format: toxicity. The conditions noted are these: read-out: Selectivity Index.
The subject of data set [9] is Candida albicans. The data set can be described thus: Antifungal activity against Candida albicans MTCC 183 after 48 hrs by broth microdilution method. It is filed as functional. The conditions noted are these: MTCC 183, 48 h. In a few lines:
as §1

For data set [10], the system named is Candida albicans. The data set can be described thus: Antifungal activity against Candida albicans patient isolate after 48 hrs by broth microdilution method. It is filed as functional. An outline of the steps:
as §1

In data set [11] the test system is Candida albicans. The data set can be described thus: Antifungal activity against Candida albicans ATCC 10231 after 48 hrs by broth microdilution method. It is filed as functional. The conditions noted are these: ATCC 10231, 48 h. An outline of the steps: as §1

In the case of `CN(C)C(=S)SC(=S)N(C)C` [BIS(DIMETHYLAMINETHIOCARBONYL)MONOSULFIDE], the MIC in the data set with Candida albicans [1] was determined as 60.1 µM (≈ 12.5 µg/mL); against Cryptococcus neoformans it was 240 µM (≈ 50.1 µg/mL); in the data set with Trichomonas vaginalis [3] it was 60.1 µM (≈ 12.5 µg/mL); in the data set on Trichomonas vaginalis [4], 240 µM (≈ 50.1 µg/mL); against Nakaseomyces glabratus, 60.1 µM (≈ 12.5 µg/mL); in the data set with Sporothrix schenckii, 60.1 µM (≈ 12.5 µg/mL). Further, the MIC against Candida albicans [5] stood at 120 µM (≈ 25 µg/mL); in data set [6], 60.1 µM (≈ 12.5 µg/mL); in the data set on Candida parapsilosis, 120 µM (≈ 25 µg/mL); in the data set on Candida albicans [9], 120 µM (≈ 25 µg/mL); against Candida albicans [10] it was 120 µM (≈ 25 µg/mL); in the data set on Candida albicans [11], 120 µM (≈ 25 µg/mL). Besides, the selectivity ratio is more than 20 in [2] and more than 83 in data set [8]. Further, in the data set on HeLa, the IC50 is more than 5 mM. In addition, the Ratio in the data set with Trichomonas vaginalis [7] is recorded as 1.3 - 11.2.
With `CN(C)C(=S)SC(=S)N1CCOCC1`, the MIC in the data set on Candida albicans [1] amounted to 100 µM (≈ 25 µg/mL); in the data set with Cryptococcus neoformans, 200 µM (≈ 50.1 µg/mL); with Trichomonas vaginalis [3] it was 100 µM (≈ 25 µg/mL); in the data set with Trichomonas vaginalis [4], 400 µM (≈ 100 µg/mL); against Nakaseomyces glabratus, 100 µM (≈ 25 µg/mL); in the data set on Sporothrix schenckii, 100 µM (≈ 25 µg/mL). Further, the MIC is 50 µM (≈ 12.5 µg/mL) in the data set with Candida albicans [5]; 100 µM (≈ 25 µg/mL) in data set [6]; 200 µM (≈ 50.1 µg/mL) in the data set on Candida parapsilosis; 50 µM (≈ 12.5 µg/mL) with Candida albicans [9]; 200 µM (≈ 50.1 µg/mL) with Candida albicans [10]; 25 µM (≈ 6.26 µg/mL) in the data set on Candida albicans [11]. In addition, the selectivity ratio in data set [2] amounted to 10; in data set [8], 40. In the data set on HeLa, this compound had an IC50 of 4 mM.
For `CCCCSC(=S)N1CCN(C(=S)SC(=S)N(C)C)CC1`, the MIC is 32.7 µM (≈ 12.5 µg/mL) in the data set with Candida albicans [1]; 65.3 µM (≈ 24.9 µg/mL) against Cryptococcus neoformans; 262 µM (≈ 99.9 µg/mL) with Trichomonas vaginalis [3]; 654 µM (≈ 250 µg/mL) in the data set on Trichomonas vaginalis [4]; 131 µM (≈ 49.9 µg/mL) against Nakaseomyces glabratus; 32.7 µM (≈ 12.5 µg/mL) in the data set on Sporothrix schenckii. For the same compound, the MIC is 131 µM (≈ 49.9 µg/mL) against Candida albicans [5]; 32.7 µM (≈ 12.5 µg/mL) in data set [6]; 8.16 µM (≈ 3.11 µg/mL) in the data set on Candida parapsilosis; 131 µM (≈ 49.9 µg/mL) in the data set with Candida albicans [9]; 16.3 µM (≈ 6.23 µg/mL) with Candida albicans [10]; more than 131 µM in the data set with Candida albicans [11]. In addition, the figures for the selectivity ratio in data set [2] and in [8] were more than 7 and more than 19, respectively. This compound also showed an IC50 in the data set on HeLa of more than 5 mM.
Turning to `CN(C)C(=S)SC(=S)N1CCCC1`, the MIC with Candida albicans [1] amounted to 53.4 µM (≈ 12.5 µg/mL); in the data set with Cryptococcus neoformans, 214 µM (≈ 50.1 µg/mL); in the data set on Trichomonas vaginalis [3] it was 26.7 µM (≈ 6.26 µg/mL); with Trichomonas vaginalis [4], 107 µM (≈ 25 µg/mL); against Nakaseomyces glabratus it was 53.4 µM (≈ 12.5 µg/mL); against Sporothrix schenckii, 53.4 µM (≈ 12.5 µg/mL). The minimal inhibitory concentration (MIC) against Candida albicans [5] stood at 26.7 µM (≈ 6.26 µg/mL); in [6], 53.4 µM (≈ 12.5 µg/mL); in the data set on Candida parapsilosis, 107 µM (≈ 25 µg/mL); with Candida albicans [9], 53.4 µM (≈ 12.5 µg/mL); against Candida albicans [10], 107 µM (≈ 25 µg/mL); in the data set with Candida albicans [11], 53.4 µM (≈ 12.5 µg/mL). Further, the selectivity ratio in data set [2] was found to be 29; in [8], 115. The IC50 in the data set with HeLa came to 3.09 mM. Further, in the data set on Trichomonas vaginalis [7], the Ratio is given as 1.5 - 3.8.
Turning to `OC(Cn1cncn1)(Cn1cncn1)c1ccc(F)cc1F` [FLUCONAZOLE], the minimum inhibitory concentration (MIC) is 1.63 µM (≈ 0.499 µg/mL) against Candida albicans [1]; 6.53 µM (≈ 2 µg/mL) against Cryptococcus neoformans; 13.1 µM (≈ 4 µg/mL) in the data set on Nakaseomyces glabratus; 6.53 µM (≈ 2 µg/mL) with Sporothrix schenckii; 0.39 µM (≈ 0.119 µg/mL) with Candida albicans [5]; more than 105 µM in data set [6]. Also, the MIC in the data set on Candida parapsilosis came out at 6.53 µM (≈ 2 µg/mL); in the data set on Candida albicans [10] it was 3.26 µM (≈ 0.998 µg/mL); in the data set with Candida albicans [11], 3.26 µM (≈ 0.998 µg/mL).
Take `CSC(=S)N1CCN(C(=S)SC(=S)N(C)C)CC1`: the MIC in the data set on Candida albicans [1] is more than 147 µM; in the data set with Cryptococcus neoformans, more than 147 µM; in the data set on Trichomonas vaginalis [3], 294 µM (≈ 99.9 µg/mL); with Trichomonas vaginalis [4] it was 735 µM (≈ 250 µg/mL); against Nakaseomyces glabratus, more than 147 µM; in the data set on Sporothrix schenckii, 147 µM (≈ 49.9 µg/mL). Further, the MIC against Candida albicans [5] was more than 147 µM; in data set [6], 147 µM (≈ 49.9 µg/mL); against Candida parapsilosis, 36.8 µM (≈ 12.5 µg/mL); with Candida albicans [9], more than 147 µM; in the data set on Candida albicans [10], more than 147 µM; in the data set with Candida albicans [11], more than 147 µM. The selectivity ratio is more than 7 in data set [2] and more than 17 in data set [8]. In the data set on HeLa, this compound registered an IC50 of more than 5 mM.
